Published values collected from several papers.
Each line is one published result; the experiments were not run side by side.

Compound	test system	setting	Cmax
CN(C)C(=O)c1cc2cnc(Nc3ccc(-c4ccc5c(=O)cc(N6CCOCC6)oc5c4)cc3)nc2n1C1CCCC1	BALB/c mouse, plasma	oral, 20 mg/kg	1440 ng/mL
Cc1ccc(OCC(=O)N[C@@H](Cc2c[nH]c3ccccc23)C(=O)OC(C)C)cc1	male Sprague-Dawley mouse, plasma	intravenous, 10 mg/kg	1840 ng/mL
O=C1CCC(N2Cc3cc(C4CCN(Cc5ccccc5)CC4)ccc3C2=O)C(=O)N1 (centres unmarked)	male CD-1 mouse, plasma	oral, 3 mg/kg	273 ng/mL
C[C@@H](CN1CCC(n2c(=O)[nH]c3cc(Cl)ccc32)CC1)NC(=O)c1ccc2ccccc2c1	male CD-1 mouse, brain	intravenous, 1 mg/kg, single dose	0.236 ng/mL
CCOC(=O)c1c(NC(=O)CNC(C)C)sc2c1CCCCC2	male mouse, plasma	intraperitoneal, 5 mg/kg, single dose	193 ng/mL
NCc1ccc(-c2nn(Cc3ccccc3)c3ccccc23)o1	male CD-1 mouse, plasma	intraperitoneal, 30 mg/kg	4030 ng/mL
Cc1cc(-c2ccnc3[nH]cc(F)c23)cc(F)c1[C@@]1(O)[C@H](C)CN(C2CCS(=O)(=O)CC2)C[C@@H]1C	male CD-1 mouse, plasma	oral, 3 mg/kg	750 ng/mL
CC(C)(C)c1sc2ncnc(Oc3c(F)cccc3OC(F)(F)F)c2c1-c1ccc(Cl)cc1	mouse, plasma	oral, 30 mg/kg, single dose	10300 ng/mL
CC[C@H](C)[C@H](NC(=O)[C@H](CCC(=O)O)NC(=O)[C@H](CO)NC(=O)[C@@H](NC(=O)[C@@H](N)CO)C(C)C)C(=O)N[C@@H](CCC(N)=O)C(=O)N[C@@H](CC(C)C)C(=O)N[C@@H](CCSC)C(=O)N[C@@H](Cc1cnc[nH]1)C(=O)N[C@@H](CC(N)=O)C(=O)N[C@@H](CC(C)C)C(=O)NCC(=O)N[C@@H](CCCCN)C(=O)N[C@@H](Cc1cnc[nH]1)C(=O)N[C@@H](CC(C)C)C(=O)N[C@@H](CC(N)=O)C(=O)N[C@@H](CO)C(=O)N[C@@H](CCSC)C(=O)N[C@@H](CCC(=O)O)C(=O)N[C@@H](CCCNC(=N)N)C(=O)N[C@H](C(=O)N[C@@H](CCC(=O)O)C(=O)N[C@@H](Cc1c[nH]c2ccccc12)C(=O)N[C@@H](CC(C)C)C(=O)N[C@@H](CCCNC(=N)N)C(=O)N[C@@H](CCCCN)C(=O)N[C@@H](CCCCN)C(=O)N[C@@H](CC(C)C)C(=O)N[C@@H](CCC(N)=O)C(=O)N[C@@H](CC(=O)O)C(=O)N[C@H](C(=O)N[C@@H](Cc1cnc[nH]1)C(=O)N[C@@H](CC(N)=O)C(=O)N[C@@H](Cc1ccccc1)C(N)=O)C(C)C)C(C)C	female CD-1 mouse, serum	intravenous, 10 nmol/kg	8 nM
Cc1ncsc1-c1ccc([C@H](CC(=O)N2CCN(c3ccc(C#Cc4ccc(C(=O)N5CCC(n6cc(-c7ccc8c(c7)CCN8C(=O)Cc7cccc(OC(F)(F)F)c7)c7c(N)ncnc76)CC5)cc4)cn3)CC2)NC(=O)[C@@H]2C[C@@H](O)CN2C(=O)[C@@H](NC(=O)C2(F)CC2)C(C)(C)C)cc1	male C57BL/6 mouse, plasma	intravenous, 1 mg/kg	19600 ng/mL
COC1=CC(c2ccc[nH]2)=N/C1=C\c1[nH]c(Cc2ccc(OC(F)(F)F)cc2)cc1Cc1ccc(OC(F)(F)F)cc1	male CD-1 mouse, liver	oral, 40 mg/kg, single dose	20300 ng/mL
OCc1nc2ccc(NCc3ccc(C(F)(F)F)cc3)cc2[nH]1	male BALB/c mouse, plasma	oral, 10 mg/kg	1790 ng/mL
NCc1cc2c(cc1F)C(=O)N(C1CCC(=O)NC1=O)C2 (centres unmarked)	male CD-1 mouse, plasma	oral, 10 mg/kg	97.2 ng/mL
COCC(=O)N1CCc2[nH]c3c(Cl)c(Cl)ccc3c2[C@@H]1C	C57BL/6 mouse, blood	oral, 20 mg/kg	3470 nM
Cc1nc2ccc(OCc3ccc(C(F)(F)F)cc3)cc2[nH]1	male BALB/c mouse, plasma	intravenous, 1 mg/kg	4540 ng/mL
NCc1ccc(-c2nn(Cc3ccncc3)c3ccccc23)o1	male CD-1 mouse, plasma	oral, 10 mg/kg	168 ng/mL
Cc1cc(-c2ccnc3[nH]cc(F)c23)cc(F)c1[C@@]1(O)[C@H](C)CN(C(=O)CN)C[C@@H]1C	male CD-1 mouse, plasma	intravenous, 1 mg/kg	1980 ng/mL
OCc1ccc(-c2nn(Cc3ccccc3)c3ccccc23)o1	male CD-1 mouse, plasma	intraperitoneal, 30 mg/kg	5540 ng/mL
Cc1ncsc1-c1ccc([C@H](CC(=O)N2CC3(C2)CN(c2ccc(C#Cc4ccc(C(=O)N5CCC(n6cc(-c7ccc8c(c7)CCN8C(=O)Cc7cccc(OC(F)(F)F)c7)c7c(N)ncnc76)CC5)cc4)cn2)C3)NC(=O)[C@@H]2C[C@@H](O)CN2C(=O)[C@@H](NC(=O)C2(F)CC2)C(C)(C)C)cc1	male C57BL/6 mouse, plasma	intravenous, 1 mg/kg	19000 ng/mL
COC1=CC(c2ccc[nH]2)=N/C1=C\c1cc(Cc2ccc(OC(F)(F)F)cc2)c(C)[nH]1.Cl	male CD-1 mouse, liver	oral, 40 mg/kg, single dose	2660 ng/mL
